Phagocyt inh – blocks phagocytosis by macrophages. inhibition, % at 5 µM. J774A.1 macrophage IgG-bead phagocytosis, imaging. hit rate 0.07% among 110,000;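 active = inhibition above the mean of the plate negative controls plus 5 SD, cut at about 13% in these data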;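 note: phagocytic index as fraction of beads internalized from green versus red external bead signal; plate controls were DMSO negative control for no effect and cytochalasin-D positive control for full effect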
Pyk2 oligo antag – Pyk2 (human) oligomerization antagonism; Q14289; Q293 cells, Pyk2 FERM NanoBiT luminescence; stronger effect = lower value; z-score (the deposit names both 25 µM and 10 µM); hit rate 0.83% among 99,000;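 active = Z-score of -3 or lower, scaled per plate to the spread of control and sample wells; inactive = z-score above -3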;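 note: negative z-score means lost luminescence so less FERM oligomerization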
Measles CPE – protection of cells from measles virus | Measles virus-infected cells, CPE protection, absorbance | protection (pct of control), % at 4 µM | AID 841 | hit rate 1.5% among 140,000; in the data active = protection mostly above about 24%, no sharp cut-off; inactive = mostly below about 26%
hDAT+cocaine – changed human dopamine transporter uptake under cocaine IC80; B-score at 10 µM; Q01959; LLC-PK1 hDAT cells, [14C]-dopamine uptake with cocaine IC80; actives deviate in either direction; hit rate 1.3% among 110,000; AID 449768;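 active = Z score or B-score, a plate-position-corrected score, falls beyond the plate's 99.7% confidence bounds, in either direction; inactive = both scores lie inside the 99.7% bounds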;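 note: scored against the spread of the other compound wells on the same plate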
Cav3 T inh – inhibitors of human Cav3.2 T-type calcium channel; O95180; Cav3.2-expressing cells, Fluo-4 calcium fluorescence FDSS; stronger effect = lower value; B-score at 10 µM; hit rate 4% among 100,000;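 active = single-dose well whose peak fluorescence ratio is a statistical outlier from its plate by either plate-standardised score or position-corrected B-score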
Rev-RRE block – disrupts HIV-1 Rev binding to RRE RNA. inhibition, % at 8 µM. AID 704. Rev peptide-RRE RNA binding, FRET. P05866. hit rate 0.79% among 97,000;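 active = inhibition above the screen-wide mean plus 3 SD, cut at about 35% in these data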;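 note: 0% = median DMSO wells and 100% = median Neomycin B control wells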
Target sequence (P05866 whole entry, looked up): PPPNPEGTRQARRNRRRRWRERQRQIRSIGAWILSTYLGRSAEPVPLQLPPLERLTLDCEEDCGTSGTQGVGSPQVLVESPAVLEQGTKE
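Material: labelled RRE RNA duplex and labelled Rev peptide / Buffer or medium: HEPES pH 7.5 salt buffer with EDTA / Compound dosing: single point, 8 µM final nominal compound concentration / Benchmarks: DMSO low control, neomycin B high control / Timing: 5 min preincubation and 15 min binding, 25 °C / Technique: FRET fluorescence readout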
Numbers without * were called inactive; [ ] = dose if it differs, or a comment. Hits are enriched below; roughly 5.9% of the tested compounds scored in any of these assays.

Cc1ccccc1Nc1nc(-c2sc(NC(=O)c3ccc([N+](=O)[O-])cc3)nc2C)cs1 was read as Measles CPE 12, hDAT+cocaine 0.81, Cav3 T inh -0.34 and Rev-RRE block 3.
Screening CC1CCc2c(sc3nc(CSc4ncn[nH]4)[nH]c(=O)c23)C1 (configuration not stated) returned Phagocyt inh -8 and Measles CPE 30.
`Brc1ccc(CSc2nnc(-c3ccccn3)n2Cc2ccco2)cc1` gave Phagocyt inh 1, Pyk2 oligo antag -1.5, Measles CPE -1, hDAT+cocaine 2.5, Cav3 T inh -5.1* and Rev-RRE block 9.
Screening Cn1c(NCc2ccccc2Cl)nc2ccccc21 returned hDAT+cocaine 0.37 and Cav3 T inh 1.4.
For CC(C)(C)NC(=O)CSc1ccc(C(C)(C)C)cc1 the results were Pyk2 oligo antag 0.29, Measles CPE 5, hDAT+cocaine 0.88, Cav3 T inh -1.3 and Rev-RRE block 3.
For CCN(CCNC(=O)CN1CCN(Cc2ccc(Cl)cc2)C1=O)c1ccccc1 the results were Phagocyt inh -1, Pyk2 oligo antag 0.82, Measles CPE 18, hDAT+cocaine 0.92, Cav3 T inh -4* and Rev-RRE block 9.
`O=C(NCc1ccco1)c1cc(-c2ccccc2)nn1CC1CC(c2cccnc2)=NO1` (configuration not stated) gave hDAT+cocaine 2.1* and Cav3 T inh 0.77.
For O=C(CCC(=O)OCc1ccc(C(=O)Oc2ccccc2)cc1)Nc1cccc2ccccc12 the results were Pyk2 oligo antag 0.67, Measles CPE 79*, hDAT+cocaine -0.23, Cav3 T inh -0.078 and Rev-RRE block 7.
For O=[N+]([O-])c1cc(Br)c(O)c(/C=N/Nc2nnnn2-c2cccc3ccccc23)c1 the results were Phagocyt inh 0, Pyk2 oligo antag -2.3, Measles CPE 16, hDAT+cocaine -1.8, Cav3 T inh -9.3* and Rev-RRE block 13.
Screening O=[N+]([O-])c1ccccc1SN(Cc1ccccc1)c1ccccn1 returned Phagocyt inh -6 and Measles CPE 8.
For Clc1ccccc1-c1nnc2sc(-c3ccccn3)nn12 the results were Pyk2 oligo antag -0.28, Measles CPE 17, hDAT+cocaine 0.79, Cav3 T inh -0.3 and Rev-RRE block 3.
For CCOc1cccc(C2C(C(=O)c3ccc(C)o3)=C(O)C(=O)N2c2nccs2)c1 (configuration not stated) the results were Phagocyt inh -3, Pyk2 oligo antag 0.43, Measles CPE 5, hDAT+cocaine -1.3, Cav3 T inh -3.9 and Rev-RRE block 74*.
`CCN(CC)S(=O)(=O)c1cccc(-c2nnc(SCCCC(=O)c3ccccc3)o2)c1` gave Phagocyt inh 0, Pyk2 oligo antag -1.1, Measles CPE 22, hDAT+cocaine 1.9, Cav3 T inh -5.3* and Rev-RRE block 2.
Screening O=C(CSc1nc(C2CCCCC2)n(-c2ccccc2)n1)NCC(F)(F)F returned Phagocyt inh 1 and Measles CPE 16.
Screening O=C(O)CCn1c(SCc2cccc3ccccc23)nc2ccccc21 returned Phagocyt inh 1, Pyk2 oligo antag -0.08, Measles CPE 29*, hDAT+cocaine -0.068, Cav3 T inh -0.82 and Rev-RRE block -2.
Screening CC1=C/C(=N\NC(=O)c2ccccc2)CC1 returned Measles CPE 12.
For Cc1csc(NC(C)c2nc3cc(C(F)(F)F)ccc3n2CCCO)n1 (configuration not stated) the results were hDAT+cocaine -2.7* and Cav3 T inh 0.9.
Screening Cc1nnc2sc(SCC(=O)Nc3nccs3)nn2c1=O returned Phagocyt inh -5, Pyk2 oligo antag 0.39 and Measles CPE 6.
COc1cccc(N(C(=O)Cn2nnc(-c3ccc(C)o3)n2)C(C(=O)NC(C)(C)C)c2cccs2)c1 (configuration not stated) was read as Pyk2 oligo antag -1.4, Measles CPE 6, hDAT+cocaine -0.94, Cav3 T inh 0.41 and Rev-RRE block 10.
`CC1(c2ccc(Cl)c(Cl)c2)NC(=S)N2C1NC(=S)N2c1ccccc1` (configuration not stated) gave Phagocyt inh -2, Pyk2 oligo antag -0.25, Measles CPE 14, hDAT+cocaine 2.1, Cav3 T inh -5.4* and Rev-RRE block 1.
`C=CCn1c(C)c(C(C)=O)c(N2CCCC2)nc1=S` gave Phagocyt inh -1, Pyk2 oligo antag -0.06, Measles CPE 6, hDAT+cocaine 0.24, Cav3 T inh -0.15 and Rev-RRE block 10.
Screening Clc1cccc(Cl)c1Cn1c(-c2cccnc2Cl)nc2ccccc21 returned Pyk2 oligo antag -2.2, Measles CPE 4, hDAT+cocaine -1.5, Cav3 T inh -3.2 and Rev-RRE block 8.
For CCN(CC(=O)NCc1cccs1)S(=O)(=O)c1ccc(C(C)C)cc1 the results were Phagocyt inh -6, Pyk2 oligo antag -0.55, Measles CPE 21, hDAT+cocaine 0.8, Cav3 T inh -4* and Rev-RRE block 5.
O=S(=O)(Nc1nc2ccccc2nc1N1CCN(c2ccccn2)CC1)c1ccc(Cl)cc1 was read as Phagocyt inh -1, Pyk2 oligo antag -0.23, Measles CPE 6, hDAT+cocaine -0.48, Cav3 T inh -4.7* and Rev-RRE block 36*.
CC(C)CCn1c(C(C)O)nc2ccccc21 (configuration not stated) was read as Phagocyt inh 0, Pyk2 oligo antag -0.27, Measles CPE 7, hDAT+cocaine -0.75, Cav3 T inh 0.19 and Rev-RRE block 6.
Screening Cc1ccc(CCNC(=O)CS(=O)Cc2nc(-c3cccc(C)c3)oc2C)cc1 (configuration not stated) returned Phagocyt inh -1, Measles CPE 8, hDAT+cocaine -0.092, Cav3 T inh -5.2* and Rev-RRE block 6.
`CCOc1ccc(Br)cc1S(=O)(=O)Nc1ccccc1N1CCOCC1` gave Phagocyt inh -1, Pyk2 oligo antag -1.7, Measles CPE 7, hDAT+cocaine 1.2, Cav3 T inh -3.7 and Rev-RRE block 6.
For CC1=CCC2C(=O)N(c3ccccc3OC(=O)c3ccccc3F)C(=O)C2C1 (configuration not stated) the results were Phagocyt inh -6, Pyk2 oligo antag 0.15 and Measles CPE 2.
Screening COc1ccc(NC(=O)C2C(=O)NC3(C)CC2c2ccccc2O3)cc1 (configuration not stated) returned Phagocyt inh -1, Pyk2 oligo antag 1.4, Measles CPE 20, hDAT+cocaine -0.12, Cav3 T inh -0.55 and Rev-RRE block 6.
CCC(C(=O)NC1CCCCC1)n1c(SCc2cccc(F)c2)nc2ccncc21 (configuration not stated) was read as Measles CPE 4, hDAT+cocaine 2.8* and Cav3 T inh -1.2.
Cc1oc(C)c2c(=O)ccc3c(c12)OC(N)=C(C#N)C3c1ccccc1 (configuration not stated) was read as Phagocyt inh 0, Pyk2 oligo antag 0.15, Measles CPE 1, hDAT+cocaine 0.018 and Rev-RRE block 60*.
For CC1=C(C(=O)Nc2ccccc2)C(c2ccc(O)cc2)N2C(=O)CSC2=N1 (configuration not stated) the results were Phagocyt inh -1, Pyk2 oligo antag -0.95, Measles CPE 5, hDAT+cocaine -0.027, Cav3 T inh -2.4 and Rev-RRE block 11.

Source: PubChem BioAssay
